Activity calls are given as the source filed them.
Key:
Rattus norvegicus [1] = experiment: Neurotoxicity in Sprague-Dawley rat at 30 mg/kg, ip after 2 hrs by rotarod test; format: toxicity, organism-based; conditions: in vivo
Procedure, shortened: (§1)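 Male Sprague–Dawley rats given compound ip as a suspension in 0.5% methylcellulose, groups of four. Rotarod: 1 inch knurled rod at 6 rpm; three falls within 1 min counts as neurotoxic. Scored as number toxic/number tested at pretreatment times between 0.25 and 4 h, or at the stated time.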

Rattus norvegicus [2] = experiment: Anticonvulsant activity in ip dosed Sprague-Dawley rat assessed as protection against subcutaneous pentetrazole-induced seizure after 0.5 hrs; format: functional
Rattus norvegicus [3] = experiment: Anticonvulsant activity in Sprague-Dawley rat assessed as protection against maximal electroshock-induced seizure at 30 mg/kg, ip after 2 hrs; format: functional, organism-based
Rattus norvegicus [4] = experiment: Protective index, ratio of TD50 for ip dosed Sprague-Dawley rat to ED50 for ip dosed Sprague-Dawley rat assessed as protection against maximal electroshock-induced seizure after 1 hr; format: functional
Procedure, shortened: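 PI = TD50/ED50. Male CF-1 mice or male Sprague–Dawley rats given compound ip as 0.5% methylcellulose suspension. MES: 60 Hz corneal current, 50 mA mice or 150 mA rats, for […] after tetracaine eye drops; protection is abolition of hindlimb tonic extension.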

Mus musculus [5] = experiment: Neurotoxicity in CF1 albino mouse at 300 mg/kg, ip after 4 hrs by rotarod test; format: toxicity, organism-based; conditions: in vivo
Procedure, shortened: (§2)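 Rotarod neurotoxicity in male albino CF-1 mice dosed ip with compound suspended in 0.5% methylcellulose. Animal placed on a 1 inch diameter knurled plastic rod rotating at 6 rpm. Neurotoxicity scored when the animal falls off three times within 1 min. Readout is number of animals toxic/number tested at the stated time after dosing. TD50 with 95% confidence interval from the quantitative study.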

Rattus norvegicus [6] = experiment: Neurotoxicity in Sprague-Dawley rat at 30 mg/kg, ip after 1 hr by rotarod test; format: toxicity, organism-based; conditions: in vivo; procedure, shortened: as §1
Mus musculus [7] = experiment: Anticonvulsant activity in CF1 albino mouse assessed as protection against maximal electroshock-induced seizure at 10 mg/kg, ip after 0.5 hrs; format: functional, organism-based
Procedure, shortened: (§3)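 Male CF-1 mice dosed ip as suspension in 0.5% methylcellulose. Corneal electrodes deliver 60 Hz alternating current, 50 mA for […], after a drop of 0.5% tetracaine HCl in 0.9% NaCl per eye. Protection means abolition of hindlimb tonic extension; scored as protected/tested, or ED50 with 95% confidence interval.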

Mus musculus [8] = experiment: Anticonvulsant activity in CF1 albino mouse assessed as protection against maximal electroshock-induced seizure at 30 mg/kg, ip after 4 hrs; format: functional, organism-based; procedure, shortened: as §3
Rattus norvegicus [9] = experiment: Anticonvulsant activity in Sprague-Dawley rat assessed as protection against maximal electroshock-induced seizure at 30 mg/kg, ip after 0.5 hrs; format: functional, organism-based
Mus musculus [10] = experiment: Anticonvulsant activity in CF1 albino mouse assessed as protection against subcutaneous pentetrazole-induced seizure at 300 mg/kg, ip after 0.5 hrs; format: functional, organism-based
Procedure, shortened: (§4)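 Male CF-1 mice, ip in 0.5% methylcellulose; pentetrazole at CD97 (85 mg/kg) injected subcutaneously in a loose fold of neck skin. Observed 30 min; absence of even a threshold seizure (single clonic spasm lasting at least 5 s) counted as protection. Scored protected/tested, or ED50.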

Mus musculus [11] = experiment: Anticonvulsant activity in CF1 albino mouse assessed as protection against maximal electroshock-induced seizure at 100 mg/kg, ip after 4 hrs; format: functional, organism-based; procedure, shortened: as §3
Mus musculus [12] = experiment: Neurotoxicity in CF1 albino mouse at 60 mg/kg, ip after 1 to 4 hrs by rotarod test; format: toxicity, organism-based; conditions: in vivo; procedure, shortened: as §2
Mus musculus [13] = experiment: Neurotoxicity in CF1 albino mouse at 100 mg/kg, ip after 4 hrs by rotarod test; format: toxicity, organism-based; conditions: in vivo; procedure, shortened: as §2
Mus musculus [14] = experiment: Neurotoxicity in CF1 albino mouse at 3 mg/kg, ip after 0.5 hrs by rotarod test; format: toxicity, organism-based; conditions: in vivo; procedure, shortened: as §2
Mus musculus [15] = experiment: Protective index, ratio of TD50 for ip dosed CF1 albino mouse to ED50 for ip dosed CF1 albino mouse assessed as protection against maximal electroshock-induced seizure after 0.25 hrs; format: functional
Mus musculus [16] = experiment: Neurotoxicity in ip dosed CF1 albino mouse after 0.5 hrs by rotarod test; format: toxicity, organism-based; conditions: in vivo; procedure, shortened: as §2
Mus musculus [17] = experiment: Anticonvulsant activity in CF1 albino mouse assessed as protection against maximal electroshock-induced seizure at 100 mg/kg, ip after 0.5 hrs; format: functional, organism-based; procedure, shortened: as §3
Mus musculus [18] = experiment: Neurotoxicity in CF1 albino mouse at 30 mg/kg, ip after 0.5 hrs by rotarod test; format: toxicity, organism-based; conditions: in vivo; procedure, shortened: as §2
Histamine H3 receptor = Histamine H3 receptor (Homo sapiens, UniProt Q9Y5N1); experiment: Displacement of [3H]-Nalpha-methylhistamine from human recombinant histamine H3 receptor expressed in HEK293 cells after 90 mins; format: cell-based
Histamine H3 receptor, sequence (Q9Y5N1 whole entry): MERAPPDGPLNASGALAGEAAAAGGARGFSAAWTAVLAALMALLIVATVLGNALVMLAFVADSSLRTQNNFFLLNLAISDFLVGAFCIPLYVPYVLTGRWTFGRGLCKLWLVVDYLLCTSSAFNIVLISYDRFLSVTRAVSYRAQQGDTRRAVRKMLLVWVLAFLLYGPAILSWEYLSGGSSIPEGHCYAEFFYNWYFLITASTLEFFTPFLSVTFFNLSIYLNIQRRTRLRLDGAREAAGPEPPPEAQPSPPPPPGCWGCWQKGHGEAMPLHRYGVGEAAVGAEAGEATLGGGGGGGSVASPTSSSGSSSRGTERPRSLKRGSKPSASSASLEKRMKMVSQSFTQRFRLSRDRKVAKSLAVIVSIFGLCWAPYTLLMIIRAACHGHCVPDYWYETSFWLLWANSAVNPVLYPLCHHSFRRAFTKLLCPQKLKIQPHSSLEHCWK

Mus musculus [19] = experiment: Neurotoxicity in CF1 albino mouse at 30 mg/kg, ip after 4 hrs by rotarod test; format: toxicity, organism-based; conditions: in vivo; procedure, shortened: as §2
Mus musculus [20] = experiment: Anticonvulsant activity in CF1 albino mouse assessed as protection against maximal electroshock-induced seizure at 30 mg/kg, ip after 0.5 hrs; format: functional, organism-based; procedure, shortened: as §3
Rattus norvegicus [21] = experiment: Neurotoxicity in Sprague-Dawley rat at 30 mg/kg, ip after 4 hrs by rotarod test; format: toxicity, organism-based; conditions: in vivo; procedure, shortened: as §1
Mus musculus [22] = experiment: Anticonvulsant activity in CF1 albino mouse assessed as protection against 6 Hz-psychomotor-induced seizure at 60 mg/kg, ip after 4 hrs; format: functional, organism-based
Procedure, shortened: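 Male CF-1 mice, ip suspension in 0.5% methylcellulose. Corneal stimulation 0.2 ms monopolar rectangular pulses at 6 Hz, 32 mA for 3 s via constant-current device; mice without minimal clonic phase seizure counted protected. Groups of four; read at 0.25, 0.5, 1, 2, 4 h; result as protected/tested.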

Mus musculus [23] = experiment: Neurotoxicity in CF1 albino mouse at 10 mg/kg, ip after 0.5 hrs by rotarod test; format: toxicity, organism-based; conditions: in vivo
Procedure, shortened: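 Rotarod neurotoxicity in male CF-1 mice dosed ip as 0.5% methylcellulose suspension: mouse placed on 1 inch knurled rod rotating at 6 rpm; toxicity when the animal falls off three times within 1 min, with other signs noted. Scored as toxic/tested at 0.5 h and 4 h.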

Mus musculus [24] = experiment: Neurotoxicity in ip dosed CF1 albino mouse after 0.25 hrs by rotarod test; format: toxicity, organism-based; conditions: in vivo
Procedure, shortened: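 Rotarod neurotoxicity in male albino CF-1 mice dosed ip with compound suspended in 0.5% methylcellulose. Animal placed on a 1 inch diameter knurled plastic rod rotating at 6 rpm. Neurotoxicity scored when the animal falls off three times within 1 min. Readout is number of animals toxic/number tested at the stated time after dosing.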

Mus musculus [25] = experiment: Neurotoxicity in CF1 albino mouse assessed as unable to grasp rotarod, death, diarrhea, loss of righting reflux and clonic seizure at 100 mg/kg, ip after 0.5 hrs by rotarod test; format: toxicity, organism-based; conditions: in vivo
Procedure, shortened: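 Male albino CF-1 mice dosed ip with compound suspended in 0.5% methylcellulose, then placed on a 1-inch knurled plastic rod turning at 6 rpm. A fall three times within 1 min counted as neurotoxicity. Observations were made at 0.5 h and 4 h after dosing. Result given as animals showing toxicity per animals tested, with the kind of toxicity recorded.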

Mus musculus [26] = experiment: Anticonvulsant activity in CF1 albino mouse assessed as protection against maximal electroshock-induced seizure at 3 mg/kg, ip after 0.5 hrs; format: functional, organism-based; procedure, shortened: as §3
Mus musculus [27] = experiment: Anticonvulsant activity in ip dosed CF1 albino mouse assessed as protection against subcutaneous pentetrazole-induced seizure after 0.25 hrs; format: functional; procedure, shortened: as §4
Mus musculus [28] = experiment: Anticonvulsant activity in CF1 albino mouse assessed as protection against subcutaneous pentetrazole-induced seizure at 30 mg/kg, ip after 4 hrs; format: functional, organism-based; procedure, shortened: as §4
Rattus norvegicus [29] = experiment: Neurotoxicity in ip dosed Sprague-Dawley rat after 0.5 hrs by rotarod test; format: toxicity, organism-based; conditions: in vivo
Mus musculus [30] = experiment: Anticonvulsant activity in ip dosed CF1 albino mouse assessed as protection against maximal electroshock-induced seizure after 0.25 hrs; format: functional; procedure, shortened: as §3

## CC1CCCN(CCCCCCCOc2ccc(Cl)cc2)C1.O=C(O)C(=O)O (stereo unspecified)
Rattus norvegicus [1]
  Activity: Non-toxic
Rattus norvegicus [2]
  ED50: > 50 mg/kg
Rattus norvegicus [3]
  Activity: Active
Rattus norvegicus [4]
  Ratio TD50/ED50: 3.8
Mus musculus [5]
  Activity: Non-toxic
Rattus norvegicus [6]
  Activity: Non-toxic
Mus musculus [7]
  Activity: inactive
Mus musculus [8]
  Activity: Active
Rattus norvegicus [9]
  Activity: Active
Mus musculus [10]
  Activity: inactive
Mus musculus [11]
  Activity: Active
Mus musculus [12]
  Activity: Non-toxic
Mus musculus [13]
  Activity: Non-toxic
Mus musculus [14]
  Activity: Non-toxic
Mus musculus [15]
  Ratio TD50/ED50: 3
Mus musculus [16]
  ED50: 5.35 mg/kg
Mus musculus [17]
  Activity: Active
Mus musculus [18]
  Activity: Non-toxic
Histamine H3 receptor
  Ki: 180 nM
Mus musculus [19]
  Activity: Non-toxic
Mus musculus [20]
  Activity: Active
Rattus norvegicus [21]
  Activity: Non-toxic
Mus musculus [22]
  Activity: inactive
Mus musculus [23]
  Activity: Non-toxic
Mus musculus [24]
  TD50 (median neurotoxic dose): 48.28 mg/kg
Mus musculus [25]
  Activity: Toxic
Mus musculus [26]
  Activity: inactive
Mus musculus [27]
  ED50: > 47 mg/kg
Mus musculus [28]
  Activity: inactive
Rattus norvegicus [29]
  ED50: 50.35 mg/kg
Mus musculus [30]
  ED50: 16.1 mg/kg

— ChEMBL document CHEMBL3745596, “Chlorophenoxy aminoalkyl derivatives as histamine H(3)R ligands and antiseizure agents” (Bioorg Med Chem, 2016)
